# Measurements of several laboratories.
# Target: Mitogen-activated protein kinase 4 (MAPK4, Homo sapiens, UniProt P31152)
Structure (SMILES),observed,technique,tested at,remaining binding [%]
CN(C)c1ncc(F)c(-c2cnn3ncccc23)n1,binding,,1 µM,100
O=C1NC(c2ccccn2)Sc2ccccc21 (stereo not drawn),cell-free assay,competition with immobilised ligand,1 µM,86
O=C(NCCCN1CCOCC1)c1ccc(Nc2nccc(-c3cc4ccccc4s3)n2)cc1,binding,competition with immobilised ligand,1 µM,88
O=C(Nc1c[nH]nc1C(=O)NC1CCNCC1)c1cc(F)cc(F)c1,binding,competition with immobilised ligand,1 µM,100
c1cncc(-c2cccc(Nc3nccc(NC4CCCCC4)n3)c2)c1,binding,competition with immobilised ligand,10 µM,95
C[C@@H]1CCN(c2nccc(-c3cnn4ncccc34)n2)C1,binding,,1 µM,100
C=CC(=O)N1CCC(C(=O)NCC(=O)N2CCN(c3nc(-c4cnc(N)nc4C(F)F)nc(N4CCOCC4)n3)CC2)CC1,binding,competition with immobilised ligand,1 µM,97
CN(C)c1nccc(-c2cnn3ncccc23)n1,binding,,1 µM,100
FC(F)(F)Oc1cccc(-c2cnc3ccc(-c4ccncc4)nn23)c1,cell-free assay,competition with immobilised ligand,5 µM,100
N[C@H]1CCN(c2nccc(-c3cnn4ncccc34)n2)C1,binding,,1 µM,100
Cn1nc(C(F)(F)F)cc1-c1cnc(N2CCc3cc(S(=O)(=O)Nc4c(F)cc(Cl)cc4F)cc(N4CCCC4=O)c32)nc1,cell-free assay,competition with immobilised ligand,1 µM,100
CC1CCCN1c1nccc(-c2cnn3ncccc23)n1 (stereo not drawn),binding,,1 µM,100
C[C@@H](c1ccc(-n2cnc3c(N)ncnc32)cc1)N1CCc2nn(C)c(Cc3ccccc3)c2C1=O,binding,competition with immobilised ligand,0.1 µM,87
CO[C@H]1CC[C@H](CNc2ccc(S(=O)(=O)NC(=O)c3ccc(N4CCN(CC5=C(c6ccc(Cl)cc6)CC(C)(C)CC5)CC4)cc3Oc3cnc4[nH]ccc4c3)cc2[N+](=O)[O-])CC1,cell-free assay,competition with immobilised ligand,1 µM,100
CNC(=O)[C@@H]1CC[C@@H](n2c(-c3ccc4cnccc4c3)nc3ccc(C(=O)NCc4cccc(C(N)=O)c4)cc32)C1,binding,competition with immobilised ligand,1 µM,100
CO[C@@H](C)c1c(Nc2ccc([C@@H](N(C)C(=O)C3CCS(=O)(=O)CC3)C(F)(F)F)cc2)cnc2cc(Cl)nn12,cell-free assay,competition with immobilised ligand,1 µM,100
O=C(c1ccc(Nc2nccc(-c3cc4ccccc4s3)n2)cc1)N1CCC(N2CCCC2)CC1,binding,competition with immobilised ligand,1 µM,74
CCCOc1ccc([C@H]2[C@H](C(=O)O)[C@@H](c3ccc4c(c3)OCO4)CN2CC(=O)Nc2c(CC)cccc2CC)cc1,cell-free assay,competition with immobilised ligand,1 µM,93
Cc1cnc(Nc2ccc(C(=O)N3CCC(N4CCCC4)CC3)cc2)nc1-c1cc2ccccc2s1,binding,competition with immobilised ligand,1 µM,39
CN(CCCC(F)(F)F)c1nccc(-c2cnn3ncccc23)n1,binding,,1 µM,100
O=C(Nc1cnc(Oc2ccc(F)cc2)nc1)N1CCc2ncccc2[C@@H]1c1ccc(F)cc1,cell-free assay,competition with immobilised ligand,1 µM,95
